Results: ChEMBL document CHEMBL5705889, “Novel mutant-selective EGFR kinase inhibitors against EGFR T790M” (Nature, 2009)
Active and inactive are the calls of the source. The rule behind the calls is not given here.

Legend:
[1] = molecular target: Receptor-type tyrosine-protein kinase FLT3 (Homo sapiens, UniProt P36888, D835Y); test: Binding affinity to FLT3 D835Y mutant (unknown origin) assessed as dissociation constant
[2] = molecular target: RAC-alpha serine/threonine-protein kinase (Homo sapiens) (UniProt P31749); test: Inhibition of AKT phosphorylation in human NCI-H1975 cells at 0.01 to 1 uM incubated for 16 hrs by immunoblot analysis; assay type: cell-based; conditions: dose 0.01-1 µM
Sequence of RAC-alpha serine/threonine-protein kinase (Homo sapiens) (P31749 whole entry): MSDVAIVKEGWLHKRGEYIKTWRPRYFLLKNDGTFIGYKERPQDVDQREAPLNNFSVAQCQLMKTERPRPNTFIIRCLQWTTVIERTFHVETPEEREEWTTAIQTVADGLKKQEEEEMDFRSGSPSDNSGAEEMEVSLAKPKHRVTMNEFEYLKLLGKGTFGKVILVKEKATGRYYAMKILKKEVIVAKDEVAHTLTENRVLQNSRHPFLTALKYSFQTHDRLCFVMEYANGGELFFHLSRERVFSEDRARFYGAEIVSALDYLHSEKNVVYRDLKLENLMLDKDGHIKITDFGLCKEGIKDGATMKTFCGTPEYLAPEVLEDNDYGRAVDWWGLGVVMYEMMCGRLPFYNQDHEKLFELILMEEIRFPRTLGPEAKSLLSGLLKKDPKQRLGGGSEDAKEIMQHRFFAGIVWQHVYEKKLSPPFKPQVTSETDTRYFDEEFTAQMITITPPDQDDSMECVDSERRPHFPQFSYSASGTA

[3] = system: BaF3; test: cells; assay type: functional, cell-based; conditions: Mus musculus, BaF3, 72 h
[4] = system: BaF3; test: cells; assay type: functional, cell-based; conditions: Mus musculus, BaF3, 72 h; remark: listed apart in the source
[5] = AUC(0 to infinity) in mouse at 10 mg/kg, po administered as single dose; assay type: ADME, organism-based; conditions: in vivo
[6] = Half-life in mouse at 10 mg/kg, po administered as single dose; assay type: ADME, organism-based; conditions: in vivo
[7] = molecular target: Tyrosine-protein kinase Tec (Homo sapiens) (UniProt P42680); test: Inhibition of TEC (unknown origin)
Sequence of Tyrosine-protein kinase Tec (Homo sapiens) (P42680 whole entry, looked up): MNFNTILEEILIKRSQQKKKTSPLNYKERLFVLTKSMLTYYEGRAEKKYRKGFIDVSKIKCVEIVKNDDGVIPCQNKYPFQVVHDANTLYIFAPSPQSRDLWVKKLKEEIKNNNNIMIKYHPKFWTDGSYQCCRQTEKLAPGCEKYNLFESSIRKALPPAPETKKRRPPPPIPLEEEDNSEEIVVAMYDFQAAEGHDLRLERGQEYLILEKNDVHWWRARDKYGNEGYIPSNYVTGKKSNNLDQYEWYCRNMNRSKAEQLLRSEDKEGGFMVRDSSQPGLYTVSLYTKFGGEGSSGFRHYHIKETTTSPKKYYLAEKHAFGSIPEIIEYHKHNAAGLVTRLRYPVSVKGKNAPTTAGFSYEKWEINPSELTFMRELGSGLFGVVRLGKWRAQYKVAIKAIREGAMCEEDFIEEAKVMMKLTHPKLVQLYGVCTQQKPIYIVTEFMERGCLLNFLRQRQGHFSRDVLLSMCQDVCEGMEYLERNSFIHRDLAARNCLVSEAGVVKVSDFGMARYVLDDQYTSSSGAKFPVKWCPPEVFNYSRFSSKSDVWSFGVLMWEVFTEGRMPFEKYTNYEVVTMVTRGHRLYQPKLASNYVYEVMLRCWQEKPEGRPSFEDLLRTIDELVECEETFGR

[8] = system: BaF3; test: cells; assay type: functional, cell-based; conditions: Mus musculus, BaF3, 72 h; remark: listed apart in the source
[9] = Drug concentration in mouse plasma at 10 mg/kg, po administered as single dose and measured after 1 hrs; assay type: ADME, organism-based
[10] = system: HCC827; test: cells; assay type: functional, cell-based; conditions: Homo sapiens, HCC827, 72 h
[11] = system: Mus musculus; test: Invivo antitumor activity in transgenic mouse harboring EGFR L858R/T790M mutant assessed as decrease in cellularity at 25 mg/kg administered via gavage for 2 weeks by H&E staining based analysis; assay type: functional, organism-based
In short: (§1)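 EGFR-TL (L858R/T790M) or exon19 deletion-T790M (TD) inducible bitransgenic mice dosed by oral gavage daily at 25 mg/kg; vehicle 10% 1-methyl-2-pyrrolidinone:90% PEG-300. Tumors followed by MRI; lung histology by standard protocols.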

[12] = system: Mus musculus; test: In vivo inhibition of EGFR phosphorylation in transgenic mouse harboring EGFR L858R/T790M mutant at 2.5 to 25 mg/kg administered as two doses separated by 16 hours by immunoblot analysis; assay type: functional, organism-based; conditions: dose 2.5-25 mg/kg
[13] = system: Mus musculus; test: Invivo antitumor activity in transgenic mouse harboring EGFR del19/T790M mutant assessed as decrease in cellularity at 25 mg/kg administered via gavage for 2 weeks by H&E staining based analysis; assay type: functional, organism-based; in short: as §1
[14] = Volume of distribution at steady state in mouse at 1 mg/kg, iv administered as single dose; assay type: ADME, organism-based; conditions: in vivo, read-out: Vdss
[15] = Oral bioavailability in mouse at 10 mg/kg administered as single dose; assay type: ADME, organism-based; conditions: in vivo
[16] = system: Mus musculus; test: Invivo antitumor activity in transgenic mouse harboring EGFR L858R/T790M mutant assessed as remodelling/scarring at 25 mg/kg administered via gavage for 2 weeks by H&E staining based analysis; assay type: functional, organism-based; in short: as §1
[17] = molecular target: Tyrosine-protein kinase Blk (Homo sapiens, UniProt P51451); test: Binding affinity to BLK (unknown origin) assessed as dissociation constant
Sequence of Tyrosine-protein kinase Blk (P51451 whole entry): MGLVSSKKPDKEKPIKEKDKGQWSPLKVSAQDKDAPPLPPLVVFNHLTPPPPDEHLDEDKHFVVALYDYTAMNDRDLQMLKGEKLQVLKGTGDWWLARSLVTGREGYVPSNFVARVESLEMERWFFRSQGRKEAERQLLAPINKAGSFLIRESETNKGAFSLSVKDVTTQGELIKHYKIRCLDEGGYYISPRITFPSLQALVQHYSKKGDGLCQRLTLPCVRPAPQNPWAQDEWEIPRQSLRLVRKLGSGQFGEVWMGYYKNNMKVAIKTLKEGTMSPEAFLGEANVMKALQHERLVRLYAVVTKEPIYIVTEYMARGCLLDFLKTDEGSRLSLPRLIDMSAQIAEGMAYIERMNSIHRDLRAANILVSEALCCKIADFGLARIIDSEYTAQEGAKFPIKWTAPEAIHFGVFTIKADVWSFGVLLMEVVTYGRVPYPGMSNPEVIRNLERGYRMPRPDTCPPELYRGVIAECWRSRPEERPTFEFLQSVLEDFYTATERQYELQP

[18] = system: Mus musculus; test: Invivo antitumor activity in transgenic mouse harboring EGFR del19/T790M mutant assessed as reduction in nodule remnants in tumor at 25 mg/kg administered via gavage for 2 weeks by H&E staining based analysis; assay type: functional, organism-based; in short: as §1
[19] = molecular target: Serine/threonine-protein kinase PLK4 (Homo sapiens, UniProt O00444); test: Binding affinity to PLK4 (unknown origin) assessed as dissociation constant
Sequence of Serine/threonine-protein kinase PLK4 (O00444 whole entry): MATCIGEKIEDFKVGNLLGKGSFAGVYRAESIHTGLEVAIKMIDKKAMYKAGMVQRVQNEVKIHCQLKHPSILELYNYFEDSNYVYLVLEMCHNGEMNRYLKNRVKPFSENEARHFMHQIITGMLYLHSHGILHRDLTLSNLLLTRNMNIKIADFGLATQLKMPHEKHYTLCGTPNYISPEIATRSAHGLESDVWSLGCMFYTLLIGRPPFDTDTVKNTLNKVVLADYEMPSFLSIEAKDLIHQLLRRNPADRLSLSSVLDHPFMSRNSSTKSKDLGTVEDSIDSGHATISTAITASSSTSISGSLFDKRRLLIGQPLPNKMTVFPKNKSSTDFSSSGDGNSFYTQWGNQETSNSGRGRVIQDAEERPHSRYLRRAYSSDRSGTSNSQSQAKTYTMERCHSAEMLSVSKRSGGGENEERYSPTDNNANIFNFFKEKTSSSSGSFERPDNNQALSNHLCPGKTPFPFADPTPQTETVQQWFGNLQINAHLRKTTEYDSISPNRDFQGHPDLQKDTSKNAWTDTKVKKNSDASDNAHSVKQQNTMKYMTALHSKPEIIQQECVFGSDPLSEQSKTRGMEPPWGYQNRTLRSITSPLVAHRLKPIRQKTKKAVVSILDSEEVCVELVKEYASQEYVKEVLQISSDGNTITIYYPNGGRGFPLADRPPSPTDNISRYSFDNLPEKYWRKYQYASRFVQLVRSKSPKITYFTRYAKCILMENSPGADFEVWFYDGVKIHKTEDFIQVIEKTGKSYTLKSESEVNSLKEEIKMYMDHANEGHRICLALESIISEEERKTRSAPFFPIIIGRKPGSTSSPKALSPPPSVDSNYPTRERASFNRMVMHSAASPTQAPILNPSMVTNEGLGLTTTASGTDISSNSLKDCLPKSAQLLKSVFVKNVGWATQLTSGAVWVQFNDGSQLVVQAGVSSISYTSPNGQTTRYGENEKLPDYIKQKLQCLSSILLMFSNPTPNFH

[20] = system: Mus musculus; test: Invivo antitumor activity in transgenic mouse harboring EGFR del19/T790M mutant assessed as remodelling/scarring at 25 mg/kg administered via gavage for 2 weeks by H&E staining based analysis; assay type: functional, organism-based; in short: as §1
[21] = system: BaF3; test: cells; assay type: functional, cell-based; conditions: Mus musculus, BaF3, 72 h; remark: listed apart in the source
[22] = Toxicity in mouse harboring EGFR del E746_A750/T790M mutant assessed as effect on serum creatine level at 25 mg/kg administered via gavage for 2 weeks; assay type: organism-based; conditions: in vivo, po, 336 h
In short: (§2)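 Inducible bitransgenic tumor mice gavaged daily, 25 mg/kg, vehicle NMP (10% 1-methyl-2-pyrrolidinone, 90% PEG-300), compared against vehicle-treated mice; weight, serum creatine and total white blood cell count monitored during the study.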

[23] = system: Calu-3; test: cells; assay type: functional, cell-based; conditions: Homo sapiens, Calu-3, 72 h
[24] = Half-life in mouse at 1 mg/kg, iv administered as single dose; assay type: ADME, organism-based; conditions: in vivo
[25] = Drug concentration in mouse plasma at 1 mg/kg, iv administered as single dose and measured after 8 hrs; assay type: ADME, organism-based
[26] = AUC(0 to infinity) in mouse at 1 mg/kg, iv administered as single dose; assay type: ADME, organism-based; conditions: in vivo
[27] = Toxicity in mouse harboring EGFR del E746_A750/T790M mutant assessed as effect on body weight at 25 mg/kg administered via gavage for 2 weeks; assay type: organism-based; conditions: in vivo, po, 336 h; in short: as §2
[28] = system: Mus musculus; test: Invivo antitumor activity in transgenic mouse harboring EGFR del19/T790M mutant assessed as reduction in small residual nodules in tumor at 25 mg/kg administered via gavage for 2 weeks by H&E staining based analysis; assay type: functional, organism-based; in short: as §1
[29] = molecular target: NUAK family SNF1-like kinase 2 (Homo sapiens, UniProt Q9H093); test: Binding affinity to SNARK (unknown origin) assessed as dissociation constant
Sequence of NUAK family SNF1-like kinase 2 (Q9H093 whole entry): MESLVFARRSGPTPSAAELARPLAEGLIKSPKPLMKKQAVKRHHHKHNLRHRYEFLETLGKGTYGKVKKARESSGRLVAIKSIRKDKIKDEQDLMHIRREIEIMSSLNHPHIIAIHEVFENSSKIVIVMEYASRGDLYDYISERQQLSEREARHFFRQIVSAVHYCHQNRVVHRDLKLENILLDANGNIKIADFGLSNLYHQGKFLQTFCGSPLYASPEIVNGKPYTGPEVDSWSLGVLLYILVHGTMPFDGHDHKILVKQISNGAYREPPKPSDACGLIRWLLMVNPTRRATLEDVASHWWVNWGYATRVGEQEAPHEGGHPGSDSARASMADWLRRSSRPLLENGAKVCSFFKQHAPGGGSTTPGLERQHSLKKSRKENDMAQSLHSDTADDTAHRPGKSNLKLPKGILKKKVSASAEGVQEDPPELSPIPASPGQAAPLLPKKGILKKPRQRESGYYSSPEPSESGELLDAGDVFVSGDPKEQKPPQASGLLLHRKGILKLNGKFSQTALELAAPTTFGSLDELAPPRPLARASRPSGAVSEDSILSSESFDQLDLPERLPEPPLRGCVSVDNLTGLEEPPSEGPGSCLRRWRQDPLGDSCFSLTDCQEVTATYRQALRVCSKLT

[30] = molecular target: Tyrosine-protein kinase BTK (Homo sapiens, UniProt Q06187); test: Binding affinity to BTK (unknown origin) assessed as dissociation constant
[31] = cells; assay type: functional, cell-based; conditions: Homo sapiens, Gefitinib-resistant PC9, 72 h
[32] = Drug concentration in mouse plasma at 10 mg/kg, po administered as single dose and measured after 0.5 hrs; assay type: ADME, organism-based
[33] = cells; assay type: functional, cell-based; conditions: Homo sapiens, NCI-H1781, 72 h
[34] = system: Mus musculus; test: Invivo antitumor activity in transgenic mouse harboring EGFR L858R/T790M mutant assessed as increase in fibrosis at 25 mg/kg administered via gavage for 2 weeks by H&E staining based analysis; assay type: functional, organism-based; in short: as §1
[35] = molecular target: Cytoplasmic tyrosine-protein kinase BMX (Homo sapiens) (UniProt P51813); test: Binding affinity to BMX (unknown origin)
Sequence of Cytoplasmic tyrosine-protein kinase BMX (Homo sapiens) (P51813 whole entry): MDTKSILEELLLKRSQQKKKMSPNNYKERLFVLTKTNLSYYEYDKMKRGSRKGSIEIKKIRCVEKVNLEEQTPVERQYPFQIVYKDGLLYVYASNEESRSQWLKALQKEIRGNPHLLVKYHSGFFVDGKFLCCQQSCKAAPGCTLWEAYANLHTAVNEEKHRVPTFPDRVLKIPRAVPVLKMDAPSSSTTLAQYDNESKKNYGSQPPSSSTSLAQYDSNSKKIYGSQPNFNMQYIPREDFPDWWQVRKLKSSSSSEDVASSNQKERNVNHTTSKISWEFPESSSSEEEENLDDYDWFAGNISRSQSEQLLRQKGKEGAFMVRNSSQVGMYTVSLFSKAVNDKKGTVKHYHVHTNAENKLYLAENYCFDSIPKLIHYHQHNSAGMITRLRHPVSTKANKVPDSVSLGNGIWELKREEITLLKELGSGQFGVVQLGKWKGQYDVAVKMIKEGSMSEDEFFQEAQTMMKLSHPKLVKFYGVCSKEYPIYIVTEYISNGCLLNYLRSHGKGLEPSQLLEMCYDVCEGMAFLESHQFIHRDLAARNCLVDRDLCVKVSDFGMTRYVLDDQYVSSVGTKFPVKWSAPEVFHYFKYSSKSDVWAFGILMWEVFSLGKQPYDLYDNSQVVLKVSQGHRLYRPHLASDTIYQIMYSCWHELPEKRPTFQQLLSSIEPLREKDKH

[36] = cells; assay type: functional, cell-based; conditions: Homo sapiens, NCI-H1819, 72 h
[37] = molecular target: Tyrosine-protein kinase ITK/TSK (Homo sapiens, UniProt Q08881); test: Binding affinity to ITK (unknown origin) assessed as dissociation constant
Sequence of Tyrosine-protein kinase ITK/TSK (Q08881 whole entry): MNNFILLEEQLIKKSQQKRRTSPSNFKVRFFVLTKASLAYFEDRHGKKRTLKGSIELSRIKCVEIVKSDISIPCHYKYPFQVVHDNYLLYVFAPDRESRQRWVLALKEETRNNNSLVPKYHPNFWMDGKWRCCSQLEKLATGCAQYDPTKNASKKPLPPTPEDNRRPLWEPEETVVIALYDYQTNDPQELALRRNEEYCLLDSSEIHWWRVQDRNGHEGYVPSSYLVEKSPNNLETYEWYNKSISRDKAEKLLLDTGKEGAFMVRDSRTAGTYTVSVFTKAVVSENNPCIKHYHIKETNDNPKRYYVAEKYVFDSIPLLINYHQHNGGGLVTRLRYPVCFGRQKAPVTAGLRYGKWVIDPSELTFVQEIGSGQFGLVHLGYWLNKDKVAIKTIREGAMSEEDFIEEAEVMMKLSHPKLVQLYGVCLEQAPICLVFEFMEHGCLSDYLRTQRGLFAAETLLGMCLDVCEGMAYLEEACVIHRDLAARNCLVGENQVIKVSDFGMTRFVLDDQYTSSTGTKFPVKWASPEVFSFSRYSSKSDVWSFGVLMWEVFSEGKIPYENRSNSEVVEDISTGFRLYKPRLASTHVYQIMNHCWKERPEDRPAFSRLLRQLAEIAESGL

[38] = cells; assay type: functional, cell-based; conditions: Homo sapiens, HCC827 Gefitinib-resistant (GR) cell, 72 h
[39] = Drug concentration in mouse plasma at 1 mg/kg, iv administered as single dose and measured after 1 hrs; assay type: ADME, organism-based
[40] = system: BaF3; test: cells; assay type: functional, cell-based; conditions: Mus musculus, BaF3, 72 h; remark: listed apart in the source
[41] = Drug concentration in mouse plasma at 1 mg/kg, iv administered as single dose and measured after 4 hrs; assay type: ADME, organism-based

C=CC(=O)Nc1cccc(Oc2nc(Nc3ccc(N4CCN(C)CC4)cc3OC)ncc2Cl)c1
Kd [1]: 33 nM
inhibition [2]: Active
IC50 [3]: > 3300 nM
IC50 [4]: 2 nM
AUC(0-inf) [5]: 2400 ng·h/mL
half-life [6]: 2.46 h
inhibition [7]: Active
IC50 [8]: 1860 nM
concentration at 1 h [9]: 340 ng/mL
IC50 [10]: 5 nM
Activity [11]: Active
inhibition [12]: Active
Activity [13]: Active
Vd [14]: 1.54 L/kg
bioavailability [15]: 24.5%
Activity [16]: Active
Kd [17]: 220 nM
Activity [18]: Active
Kd [19]: 100 nM
Activity [20]: Active
IC50 [21]: 619 nM
Activity [22]: Non-Toxic
IC50 [23]: 1960 nM
half-life [24]: 1.76 h
concentration at 8 h [25]: 8 ng/mL
AUC(0-inf) [26]: 976 ng·h/mL
Activity [27]: Non-Toxic
Activity [28]: Active
Kd [29]: 10 nM
Kd [30]: 36 nM
IC50 [31]: 47 nM
concentration at 0.5 h [32]: 397 ng/mL
IC50 [33]: 1510 nM
Activity [34]: Active
Activity [35]: inactive
IC50 [36]: 924 nM
Kd [37]: 43 nM
IC50 [38]: > 3300 nM
concentration at 1 h [39]: 228 ng/mL
IC50 [40]: 157 nM
concentration at 4 h [41]: 49.1 ng/mL
